≈ marks a conversion by molar mass, not a printed value.
Tests used:
Adenosine receptor A2a [1] = target: T1, Adenosine receptor A2a (Homo sapiens, UniProt P29274); assay: Displacement of [3H]-ZM241385 from human adenosine A2A receptor expressed in high five cells after 30 mins by scintillation counting
[2] = target: T2, Adenosine receptor A1 (Homo sapiens) (UniProt P30542); assay: Displacement of [3H]-DPCPX from human adenosine A1 receptor expressed in CHO cells at 10 uM after 30 mins by scintillation counting; format: cell-based
T2 sequence (whole entry): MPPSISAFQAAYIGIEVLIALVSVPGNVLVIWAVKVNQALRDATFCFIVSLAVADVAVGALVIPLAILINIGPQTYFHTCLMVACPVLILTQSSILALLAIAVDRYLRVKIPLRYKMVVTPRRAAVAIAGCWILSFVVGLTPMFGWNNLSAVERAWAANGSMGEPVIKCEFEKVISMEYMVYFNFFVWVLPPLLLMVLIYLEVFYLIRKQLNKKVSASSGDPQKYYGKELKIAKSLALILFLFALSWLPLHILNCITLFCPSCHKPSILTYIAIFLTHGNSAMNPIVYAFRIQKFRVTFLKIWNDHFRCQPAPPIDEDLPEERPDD

Liver microsomes [3] = assay: Intrinsic clearance in human liver microsomes at 1 uM after 60 mins by LC-MS/MS analysis; format: ADME, Microsome; conditions: 1 h
In short: (§1)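 Compound at 1 μM with human or rat liver microsomes (0.5 mg protein/mL) plus NADPH at 37 C. Samples at 0, 5, 15, 30 and 60 min, quenched with acetonitrile, analysed by LC-MS/MS.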

Liver microsomes [4] = assay: Intrinsic clearance in rat liver microsomes at 1 uM after 60 mins by LC-MS/MS analysis; format: ADME, Microsome; conditions: 1 h; in short: as §1
Cytochrome P450 1A2 = target: T3, Cytochrome P450 1A2 (Homo sapiens, UniProt P05177); assay: Inhibition of recombinant CYP1A2 after 28 mins; format: ADME
T3 sequence (P05177 whole entry): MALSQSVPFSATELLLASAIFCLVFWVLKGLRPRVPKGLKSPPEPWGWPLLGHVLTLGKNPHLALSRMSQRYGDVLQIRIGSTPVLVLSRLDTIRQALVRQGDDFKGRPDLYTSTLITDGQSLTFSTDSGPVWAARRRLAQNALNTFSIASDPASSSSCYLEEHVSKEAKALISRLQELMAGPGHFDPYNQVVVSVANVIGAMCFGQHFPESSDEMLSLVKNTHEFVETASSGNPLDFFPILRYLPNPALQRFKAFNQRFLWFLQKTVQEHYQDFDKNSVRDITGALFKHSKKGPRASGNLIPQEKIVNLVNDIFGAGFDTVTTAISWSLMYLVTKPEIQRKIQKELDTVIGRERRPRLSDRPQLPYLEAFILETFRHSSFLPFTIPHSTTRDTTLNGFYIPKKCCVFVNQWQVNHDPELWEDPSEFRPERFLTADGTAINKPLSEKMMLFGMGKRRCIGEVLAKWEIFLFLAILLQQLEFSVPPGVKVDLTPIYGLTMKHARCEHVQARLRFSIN
In short: (§2)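 Recombinant CYP supersomes incubated in phosphate buffer with eight compound concentrations (40-0.02 μM) and fluorogenic substrates. CYP1A2: 7-ethoxy-3-cyanocoumarin 10 μM, 28 min. CYP2C19: same substrate 50 μM, 45 min. CYP2D6: AMMC 3 μM, 45 min. CYP3A4: resorufin benzyl ether 100 μM, 30 min. Fluorescent metabolite read; IC50 relative to uninhibited controls.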

Cytochrome P450 2C19 = Cytochrome P450 2C19 (Homo sapiens, UniProt P33261); assay: Inhibition of recombinant CYP2C19 after 45 mins; format: ADME; in short: as §2
Chain of Cytochrome P450 2C19 (P33261 whole entry): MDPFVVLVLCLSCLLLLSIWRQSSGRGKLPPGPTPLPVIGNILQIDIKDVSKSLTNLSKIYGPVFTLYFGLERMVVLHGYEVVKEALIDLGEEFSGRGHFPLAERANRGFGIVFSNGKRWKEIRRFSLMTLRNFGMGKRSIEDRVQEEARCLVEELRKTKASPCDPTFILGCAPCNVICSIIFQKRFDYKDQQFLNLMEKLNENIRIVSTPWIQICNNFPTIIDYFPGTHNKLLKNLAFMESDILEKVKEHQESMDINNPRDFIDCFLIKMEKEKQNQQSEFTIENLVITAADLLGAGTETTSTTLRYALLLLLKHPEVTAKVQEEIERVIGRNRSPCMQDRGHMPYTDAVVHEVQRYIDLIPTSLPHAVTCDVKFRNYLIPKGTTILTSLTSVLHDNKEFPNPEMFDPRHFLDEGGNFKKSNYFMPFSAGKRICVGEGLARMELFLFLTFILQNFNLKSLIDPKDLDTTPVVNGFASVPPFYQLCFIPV

Cytochrome P450 2D6 = Cytochrome P450 2D6 (Homo sapiens, UniProt P10635); assay: Inhibition of recombinant CYP2D6 after 45 mins; format: ADME; in short: as §2
Chain of Cytochrome P450 2D6 (P10635 whole entry): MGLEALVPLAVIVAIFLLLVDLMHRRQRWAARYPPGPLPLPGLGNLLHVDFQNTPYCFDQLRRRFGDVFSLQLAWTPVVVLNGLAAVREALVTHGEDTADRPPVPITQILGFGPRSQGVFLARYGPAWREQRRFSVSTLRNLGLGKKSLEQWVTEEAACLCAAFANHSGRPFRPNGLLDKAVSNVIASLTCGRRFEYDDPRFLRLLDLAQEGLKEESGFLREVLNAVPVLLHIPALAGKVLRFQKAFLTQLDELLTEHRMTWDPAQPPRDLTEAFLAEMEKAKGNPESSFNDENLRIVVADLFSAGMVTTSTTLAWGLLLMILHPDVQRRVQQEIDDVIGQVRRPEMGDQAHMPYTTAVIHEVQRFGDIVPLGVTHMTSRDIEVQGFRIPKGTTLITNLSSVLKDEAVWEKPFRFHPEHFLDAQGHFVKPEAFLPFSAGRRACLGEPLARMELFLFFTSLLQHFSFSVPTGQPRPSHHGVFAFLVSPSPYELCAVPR

Mus musculus = assay: Reversal of haloperidol-induced hypolocomotion in po dosed NMRI mouse administered 30 mins before haloperidol challenge measured for 20 mins; format: functional
In short: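 Male NMRI mice (n = 8/group) were given compound po in 25% cremophor/saline, then haloperidol 0.63 mg/kg sc 30 min later. After 15 min they went into photocell activity boxes, and locomotion was recorded for 20 min. ED50 by sigmoidal fit with top 100 and bottom 0.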

Cytochrome P450 2C9 = Cytochrome P450 2C9 (Homo sapiens, UniProt P11712); assay: Inhibition of recombinant CYP2C9 after 45 mins; format: ADME
Chain of Cytochrome P450 2C9 (P11712 whole entry): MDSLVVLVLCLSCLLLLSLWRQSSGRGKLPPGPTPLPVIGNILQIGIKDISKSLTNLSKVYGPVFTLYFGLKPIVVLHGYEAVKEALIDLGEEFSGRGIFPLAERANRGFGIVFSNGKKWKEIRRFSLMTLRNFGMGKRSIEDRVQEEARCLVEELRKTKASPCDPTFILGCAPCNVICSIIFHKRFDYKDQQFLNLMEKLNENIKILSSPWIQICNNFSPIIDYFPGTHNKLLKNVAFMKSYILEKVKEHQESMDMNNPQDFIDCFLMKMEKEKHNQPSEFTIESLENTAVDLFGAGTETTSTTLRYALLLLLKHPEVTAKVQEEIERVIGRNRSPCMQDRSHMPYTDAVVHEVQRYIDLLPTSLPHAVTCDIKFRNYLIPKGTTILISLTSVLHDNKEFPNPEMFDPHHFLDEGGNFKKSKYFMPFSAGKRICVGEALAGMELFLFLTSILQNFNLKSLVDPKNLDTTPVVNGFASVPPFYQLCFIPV

Cytochrome P450 3A4 = Cytochrome P450 3A4 (Homo sapiens, UniProt P08684); assay: Inhibition of recombinant CYP3A4 after 30 mins; format: ADME
Chain of Cytochrome P450 3A4 (P08684 whole entry): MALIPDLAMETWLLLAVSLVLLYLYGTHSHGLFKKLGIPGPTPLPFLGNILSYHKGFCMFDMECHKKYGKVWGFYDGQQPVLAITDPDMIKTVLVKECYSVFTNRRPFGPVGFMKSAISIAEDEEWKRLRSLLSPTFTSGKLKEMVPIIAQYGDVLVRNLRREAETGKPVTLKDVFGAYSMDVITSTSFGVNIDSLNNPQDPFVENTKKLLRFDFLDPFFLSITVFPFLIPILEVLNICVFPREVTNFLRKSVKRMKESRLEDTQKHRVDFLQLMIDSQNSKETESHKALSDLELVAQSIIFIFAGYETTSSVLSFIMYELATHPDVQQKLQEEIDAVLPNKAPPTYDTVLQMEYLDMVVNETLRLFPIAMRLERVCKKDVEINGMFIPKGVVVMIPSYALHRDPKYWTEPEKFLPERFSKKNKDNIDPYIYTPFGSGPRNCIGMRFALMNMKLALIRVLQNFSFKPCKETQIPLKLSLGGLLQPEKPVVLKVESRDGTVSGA
In short: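 Recombinant CYP supersomes incubated in phosphate buffer with eight compound concentrations (40-0.02 μM) and fluorogenic substrates. CYP3A4: resorufin benzyl ether 100 μM, 30 min. Fluorescent metabolite read; IC50 relative to uninhibited controls.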

Caco-2 = assay: Efflux ratio of permeability from basolateral to apical over apical to basolateral side in human Caco2 cells after 21 to 28 days by LC-MS/MS analysis
Adenosine receptor A1 = target: T4, Adenosine receptor A1 (Homo sapiens, UniProt P30542); assay: Displacement of [3H]-DPCPX from human adenosine A1 receptor expressed in CHO cells after 30 mins by scintillation counting; format: cell-based
T4 sequence (P30542 whole entry): T2 sequence (whole entry)
In short: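 CHO-hA1 membranes at 10.8 μg protein/well, pretreated with adenosine deaminase (2 U/mL, 30 min, 37 C), were incubated with 1 nM [3H]-DPCPX in 50 mM Tris/HCl pH 7.4 for 30 min at 25 C across 10 compound concentrations. Filtration on PEI-soaked GF/B, scintillation counting. Nonspecific binding by CGS15943. Ki by Cheng-Prusoff. Means of ≥2 determinations.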

Homo sapiens = organism: Homo sapiens; assay: Selectivity ratio of Ki for human adenosine A1 receptor to Ki for human adenosine A2A receptor
Adenosine receptor A2a [5] = target: T1, Adenosine receptor A2a; assay: Displacement of [3H]-ZM241385 from human adenosine A2A receptor expressed in high five cells at 10 uM after 30 mins by scintillation counting
In short: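 hA2A membranes from baculovirus-infected High Five cells (harvested 72 h), pretreated with adenosine deaminase 2 U/mL for 30 min at 37 C. Membranes at 10.6 μg protein/well were incubated with 1 nM [3H]-ZM241385 in 50 mM Tris/HCl pH 7.4 for 30 min at 25 C. GF/B filtration, scintillation counting. Nonspecific binding by CGS15943. Percent displacement at 10 μM.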

[6] = Aqueous solubility of the compound at pH 4; format: physicochemical; conditions: water
[7] = Chemical stability of the compound assessed as half life; format: physicochemical
In short: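 Prodrug was dissolved in water, filtered, and diluted to approximately 0.05 mg/mL in buffers of different pH. Sealed vials were stored at 50 C to accelerate hydrolysis. Samples were diluted 1:1 with acetonitrile and analysed by HPLC for prodrug and hydrolysis products.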

Rattus norvegicus [8] = assay: Tmax in Sprague-Dawley rat assessed as 4-(3,3-Dimethyl-butyrylamino)-3,5-difluoro-N-thiazol-2-yl-benzamide level at 1.4 mg/kg, po; format: ADME, organism-based; set-up: dose 1.4 mg/kg, route oral; conditions: in vivo
In short: (§3)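 Prodrugs dosed po in aqueous 10% hydroxypropyl β-cyclodextrin (2 mL/kg) to rats; doses expressed as parent-drug equivalents; n = 3. Six tail-vein blood samples (~100 μL) taken between 5 and 420 min. Parent drug in plasma measured by HTLC-MS/MS. Profiles fitted with a one-compartment model; AUC extrapolated to infinity.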

Rattus norvegicus [9] = assay: Cmax in Sprague-Dawley rat assessed as 4-(3,3-Dimethyl-butyrylamino)-3,5-difluoro-N-thiazol-2-yl-benzamide level at 1.4 mg/kg, po; format: ADME, organism-based; set-up: dose 1.4 mg/kg, route oral; conditions: in vivo; in short: as §3
Rattus norvegicus [10] = assay: Oral bioavailability in Sprague-Dawley rat assessed as 4-(3,3-Dimethyl-butyrylamino)-3,5-difluoro-N-thiazol-2-yl-benzamide level at 1.4 mg/kg; format: ADME, organism-based; conditions: in vivo; in short: as §3

T1 sequence (P29274 whole entry): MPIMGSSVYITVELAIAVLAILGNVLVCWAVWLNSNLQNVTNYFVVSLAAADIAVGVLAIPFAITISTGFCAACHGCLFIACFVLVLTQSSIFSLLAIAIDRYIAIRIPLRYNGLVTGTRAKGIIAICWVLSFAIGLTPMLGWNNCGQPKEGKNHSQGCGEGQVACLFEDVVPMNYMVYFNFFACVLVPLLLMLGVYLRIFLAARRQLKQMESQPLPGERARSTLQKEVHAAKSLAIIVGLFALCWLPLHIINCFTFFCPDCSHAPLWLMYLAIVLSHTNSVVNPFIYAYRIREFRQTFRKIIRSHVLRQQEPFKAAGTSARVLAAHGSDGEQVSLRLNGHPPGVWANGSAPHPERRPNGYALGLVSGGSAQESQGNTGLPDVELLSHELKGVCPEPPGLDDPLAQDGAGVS

Row | SMILES | Ki (Adenosine receptor A2a [1]) | inhibition [2] | Ki (Adenosine receptor A1) | Ratio Ki (Homo sapiens) | also measured
1 | CCC(=O)Nc1ccc(C(=O)Nc2nccs2)cc1 | 890 nM | 31% | – | – | –
2 | Cc1nc(NC(=O)c2ccc(NC(=O)CC(C)(C)C)cc2)sc1C | 220 nM | – | – | – | –
3 | CCn1c(=O)c2c(nc(/C=C/c3ccc(OC)c(OC)c3)n2C)n(CC)c1=O [ISTRADEFYLLINE] | – | – | – | – | CL (Liver microsomes [3]): 0.1 L/min; CL (Liver microsomes [4]): 11 mL/min; IC50 (Cytochrome P450 1A2): > 40000 nM; IC50 (Cytochrome P450 2C19): > 40000 nM; IC50 (Cytochrome P450 2D6): > 40000 nM; ED50 (Mus musculus): 0.13 mg/kg
4 | CCCCC(=O)Nc1ccc(C(=O)Nc2nccs2)cc1 | 190 nM | 69% | – | – | CL (Liver microsomes [3]): 2.3 L/min; CL (Liver microsomes [4]): 54 mL/min; IC50 (Cytochrome P450 1A2): > 40000 nM; IC50 (Cytochrome P450 2C9): 40000 nM; IC50 (Cytochrome P450 2C19): > 40000 nM; IC50 (Cytochrome P450 2D6): > 40000 nM; IC50 (Cytochrome P450 3A4): > 40000 nM; Ratio (Caco-2): 0.7
5 | COc1cc(C(=O)Nc2nccs2)ccc1NC(=O)CC(C)(C)C | 17 nM | – | 340 nM | 20 | –
6 | CC(C)(C)CNC(=O)c1ccc(NC(=O)c2nccs2)cc1 | – | – | – | – | inhibition (Adenosine receptor A2a [5]): 0%
7 | CC(C)(C)CC(=O)Nc1ccc(C(=O)Nc2ncc(Cl)s2)cc1 | 28 nM | – | 220 nM | – | –
8 | Cc1cc(NC(=O)CC(C)(C)C)ccc1C(=O)Nc1nccs1 | 200 nM | 36% | – | – | –
9 | COc1cc(NC(=O)CC(C)(C)C)ccc1C(=O)Nc1nccs1 | 50 nM | – | 1100 nM | 22 | –
10 | CC(C)(C)CC(=O)Nc1ccc(C(=O)Nc2nccs2)c(Cl)c1 | 180 nM | 14% | – | – | –
11 | Cc1cc(C(=O)Nc2nccs2)cc(Cl)c1NC(=O)CC(C)(C)C | 32 nM | – | 580 nM | 18 | –
12 | COc1c(C(=O)Nc2nccs2)ccc(NC(=O)CC(C)(C)C)c1F | 12 nM | – | 220 nM | 18 | –
13 | CC[C@H](C)[C@H](N)C(=O)OCn1ccs/c1=N\C(=O)c1cc(F)c(NC(=O)CC(C)(C)C)c(F)c1 | – | – | – | – | solubility [6]: 19.4 mg/mL (≈ 39.1 mM); half-life [7]: 24 min; Tmax (Rattus norvegicus [8]): 54 min; Cmax (Rattus norvegicus [9]): 381 ng/mL; F (Rattus norvegicus [10]): 31%

Reference: ChEMBL document CHEMBL1671809, “Discovery of phosphoric acid mono-{2-[(E/Z)-4-(3,3-dimethyl-butyrylamino)-3,5-difluoro-benzoylimino]-thiazol-3-ylmethyl} ester (Lu AA47070): a phosphonooxymethylene prodrug of a potent and selective hA(2A) receptor antagonist” (J Med Chem, 2011)
